PABP polyA inh: PABP-poly(A) binding inhibition | PABP-poly(A) RNA binding, fluorescence polarization | inhibition, % at 35 µM | 1% of 290,000 active | AID 2014;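 also: calls also rest on retests at 20 µM and on dose response follow-up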
Target sequence (P11940 whole entry, looked up): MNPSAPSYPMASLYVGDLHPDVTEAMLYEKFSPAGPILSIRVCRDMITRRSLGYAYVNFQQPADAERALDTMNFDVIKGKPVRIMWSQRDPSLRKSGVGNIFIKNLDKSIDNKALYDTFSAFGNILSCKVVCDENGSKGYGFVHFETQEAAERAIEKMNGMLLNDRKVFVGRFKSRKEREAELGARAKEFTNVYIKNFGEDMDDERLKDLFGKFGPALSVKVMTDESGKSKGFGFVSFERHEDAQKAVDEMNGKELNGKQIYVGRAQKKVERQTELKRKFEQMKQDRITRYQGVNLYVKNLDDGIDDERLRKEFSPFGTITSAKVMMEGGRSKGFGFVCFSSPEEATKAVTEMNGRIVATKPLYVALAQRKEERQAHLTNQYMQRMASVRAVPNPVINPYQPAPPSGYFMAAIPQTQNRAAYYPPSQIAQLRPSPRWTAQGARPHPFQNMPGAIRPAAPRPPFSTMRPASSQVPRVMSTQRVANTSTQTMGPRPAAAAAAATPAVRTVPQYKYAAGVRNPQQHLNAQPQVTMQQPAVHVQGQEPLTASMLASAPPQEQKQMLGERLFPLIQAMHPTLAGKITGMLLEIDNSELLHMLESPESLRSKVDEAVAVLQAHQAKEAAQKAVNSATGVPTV
eIF4H FP inh: inhibitors of RNA binding by human eIF4H; Q15056; eIF4H fluorescence polarization binding assay; inhibition, % at 35 µM; 0.94% of 290,000 active;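 also: calls also rest on retests at 20 µM and on dose response follow-up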
HCV NS3 hel inh: inhibitors of Hepatitis C virus NS3 helicase. NS3 helicase DNA unwinding, Cy5 molecular beacon fluorescence. inhibition, % at 10.9 µM. 0.56% of 290,000 active. AID 1800;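 active = inhibition above the mean of all tested compounds plus 3 SD, set per campaign, cut at about 35% in these data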;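 also: 0% = DMSO wells and 100% = thioflavine S control wells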
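Material: hepatitis C virus NS3 helicase domain fragment enzyme; measured by: Cy5 fluorescence, 0 and 60 min reads; control set: DMSO and thioflavine S; incubation: 60 min unwinding reaction at 25 °C after ATP addition; read-out basis: % inhibition from 60/0 min fluorescence ratio, DMSO 0%, thioflavine S 100%; repeats: singlicate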
DNA FID counter: displaces DNA intercalator in HCV helicase counter-screen; DNA fluorescent intercalator displacement, fluorescence; 0.17% of 290,000 active; inhibition, % at 7.9 µM; AID 1845; in the data active = inhibition above about 37%;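 also: 0% = vehicle and 100% = reference compound; higher means more ethidium bromide displaced from hairpin DNA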
PABP1 MLLE inh: blocks PAM2 peptide binding to the PABP1 MLLE domain | P11940 | GST-MLLE / FITC-PAM2 fluorescence polarization | inhibition, % at 20 µM | 0.36% of 360,000 active | AID 588489; in the data active = inhibition above about 35%, passing the limit was not always enough;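 also: plate controls were DMSO wells with GST-MLLE for no effect and wells lacking GST-MLLE protein for full effect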
core dimer inh: blocks dimerization of HCV core protein | AID 1899 | 0.33% of 300,000 active | inhibition, % at 5 µM | TR-FRET GST/Flag-core106 dimerization, 1536-well;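 active = inhibition above the mean of all tested compounds plus 3 SD, set per screening campaign, cut at about 45% in these data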
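Assay system: Tagged HCV core106 pair (GST and Flag) | Buffer or medium: KF-containing HEPES buffer, pH 7.45, DTT, CHAPS, BSA | Also added: Eu donor and XL665 acceptor anti-tag antibodies | Dosing: One concentration, 5 µM, in 0.5% DMSO | Timing: 4 h at 22.5 °C | Technique: TR-FRET 671 and 617 nm emission | Repeats: Singlicate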
Starred values were filed as active, the others as inactive; ? = inconclusive; · = not tested or not shown; + = active, no number; ! = a repeat was not active. A selection: hits, their analogues and other compounds. The true share with any hit is near 2%. Unless noted, no rule for the calls is given here.

SMILES	PABP polyA inh	eIF4H FP inh	HCV NS3 hel inh	DNA FID counter	PABP1 MLLE inh	core dimer inh
CCCCCC(=O)N1C[C@@H](n2cc(-c3ccc(F)cc3)nn2)[C@H](O)C[C@@H]1c1ccc(OC)cc1	·	·	·	·	-2	·
CC(=O)N1CCc2cc(S(=O)(=O)C(C)CC(=O)NCc3ccco3)ccc21 (stereo unspecified)	·	·	·	·	4	·
CC(C)[C@H](NS(=O)(=O)c1cccc(Cl)c1)C(=O)OCC(=O)NC(=O)CN1CCCC1=O	·	·	·	·	0	·
C[C@H](O)CNC(=O)c1[nH]cnc1C(=O)Nc1ccc(CNC(=O)OC(C)(C)C)cc1	·	·	·	·	-5	·
COc1cc(C(=O)OCC(=O)Nc2ccc(F)cc2F)cc(OC)c1OC	84*	72*	9	-5	-3	-7
COc1cccc(/C=C2\SC(=S)N(CCCC(=O)NC3=NCCS3)C2=O)c1	23*	80	-3	-8	1	10
CS(=O)(=O)c1ccc(C(=O)NCC(c2ccco2)N2CCCCC2)cc1 (stereo unspecified)	1	83*	2	7	0	-6
NC(=O)c1sc2nc3c(c(-c4ccco4)c2c1N)CCCC3	12	10	10	-19	18	-3
Cc1cccc(N2CC(C(=O)Nc3nnc(SCC(=O)Nc4nccs4)s3)CC2=O)c1 (stereo unspecified)	-10	2	3	-5	-20	50*
COc1ccc(-c2ccc(/C=C3/C(=N)N4C(C)=CSC4=NC3=O)o2)c([N+](=O)[O-])c1	+	91*	-3	-7	49	4
COc1ccc2c(c1OC)C(=O)OC2C1c2c(cc3c(c2OC)OCO3)CCN1C (stereo unspecified)	3	-8	-10	-10	2	-8
O=C(CSc1nnc(-c2cccnc2)o1)Nc1ccccc1F	·	·	·	·	44*	0
Cc1ccc(Sc2ncccc2C(=O)N(C)Cc2cccs2)c(C)c1	-13	-5	-4	-41	-5	7
O=C(COC(=O)/C=C/c1ccccc1Cl)NCCNC(=O)COC(=O)/C=C/c1ccccc1Cl	-19	-4	-21	-34	2	5
CC(=O)Nc1ccc(C(=O)OCC(=O)c2cccc([N+](=O)[O-])c2)cc1	16	26	-1	4	-7	-2
Cc1ccc(S(=O)(=O)N2CCN(Cc3ccco3)CC2)c(C)c1	14	-5	-4	-27	3	0
COc1ccc(NC(=O)NS(=O)(=O)c2ccc(C)cc2)cn1	?	?	-2	-1	151	·
CCCc1cc(=O)oc2cc(C)cc(OCC(=O)NCc3ccncc3)c12	-7	-3	2	-35	7	-3
CC1=Nc2ccc(C)cc2/C1=C/c1c(N)n2oc(C)cc2nc1=O	54*!	?	-4	-5	-44	0
C/C(CC(=O)Nc1ccc([N+](=O)[O-])cc1)=N\NC(=O)c1ccccc1O	31	82*	22	5	-14	6
Cc1ccc(C)c(NC(=S)NNC(=O)c2csc(C(C)C)c2)c1	66*	13*	-7	-16	39*	1
S=c1[nH]nc(COc2ccccc2)n1/N=C/C=C/c1ccccc1	-14	2	-2	-20	-81	9
Cc1cccc(NC(=O)c2ccc(S(=O)(=O)NCc3cccnc3)cc2)c1	2	4	-2	-16	-19	10
C=C1CC[C@@H]2[C@](C)(CO)[C@H](O)CC[C@@]2(C)[C@@H]1C/C=C1/C(=O)OCC1O (stereo partly specified)	·	·	·	·	10	·
O=C(CCSc1ccc(F)cc1)NNC(=O)c1ccc([N+](=O)[O-])cc1	·	·	·	·	11	·
SMILES	PABP polyA inh	eIF4H FP inh	HCV NS3 hel inh	DNA FID counter	PABP1 MLLE inh	core dimer inh
c1csc(Cc2nn3c(-c4n[nH]c5c4CCC5)nnc3s2)c1	15*	56	2	-17	-127	42
O=C(CCCN1C(=O)S/C(=C\c2ccccc2)C1=O)NNC(=O)c1ccccc1O	24	1	0	-4	-19	6
Cc1ccc(C)c(NC(=O)CN(C)C(=O)c2ccc(COc3ccccc3)cc2)c1	·	·	·	·	-24	·
Cc1cc(Br)ccc1NC(=O)CN(C)C(=O)CSCc1ccccc1	·	·	·	·	-1	2
Cc1nc([N+](=O)[O-])c(C(=O)OCc2ccccc2C#N)n1C	100*	+	-3	-5	-6	-3
COc1ccccc1CNC(=O)C1CC(c2ccccc2[N+](=O)[O-])=NO1 (stereo unspecified)	+	54	-1	-3	14	-2
COc1ccc2cc(C(c3nnnn3C3CCCC3)N3CCc4ccccc4C3)c(=O)[nH]c2c1 (stereo unspecified)	41	2	-5	4	41*	1
COc1ccc(N2CCN(c3nc(=S)n(-c4ccccc4)c(C)c3C(C)=O)CC2)cc1	59*	68*	-1	-10	-14	-6
O=C(Nc1cccs1)Nc1c(F)c(F)cc(F)c1F	2.5*	69*	4	1	12	4
COc1cc(O)cc2cc3c(c(O)c12)C(=O)CC(C)(O)O3 (stereo unspecified)	62*	72*	·	·	45*	-12
COC(=O)CCCC1=CC2=C(c3ccccc3)C(=O)C(C)(OC(=O)C3CCCC3)C(=O)C2=CN1CCc1ccccn1 (stereo unspecified)	10	23	·	·	8	-2
Cc1cc(/C([O-])=C(/C(=S)Nc2ccccc2)[n+]2ccccc2)c(C)n1-c1ccccc1	63*	61*	9	-4	-21	32
O=C(C1CCC(Cn2c(=O)[nH]c3ccccc3c2=O)CC1)N1CCN(c2ccccc2)CC1 (stereo unspecified)	-12	3	-2	-31	-6	5
CN1C2C=C3C(C#N)=C(N)C(C#N)(C#N)[C@@H](c4ccsc4)[C@@H]3C1CC2 (stereo partly specified)	63*	66*	1	6	·	14
Cc1ccccc1NC(=O)c1nc2nccc(C)n2n1	62	+	8	1	9	2
Cc1ccc(NC(=S)NC(=O)c2cncc(Br)c2)c(C)c1	·	·	·	·	35	0
Cc1c(N2C(=O)c3ccc(Br)cc3C2=O)c(=O)n(-c2ccccc2)n1C	2	-8	5	3	-5	-3

Compound activity from PubChem BioAssay.
